Results of several laboratories.
Compare with care: the assays were run in different laboratories.
Target: Receptor tyrosine-protein kinase erbB-4 (ERBB4, Homo sapiens, UniProt Q15303)

Structure (SMILES)	assay	conditions	remaining binding [%]
COc1cnc(Nc2cccc(S(N)(=O)=O)c2)nc1N1CCN(c2ccccc2)CC1	binding, competition with immobilised ligand	1 µM	86
Cc1noc([C@H]2C[C@@H](c3ccc(C(F)(F)F)cc3)CN(C(=O)N3CCS(=O)(=O)C3)C2)n1	cell-free assay, competition with immobilised ligand	1 µM	100
c1cnn2ncc(-c3ccnc(N4CCC45COC5)n3)c2c1	binding	1 µM	76
CCCCN(CCCC)C(=O)CN1C[C@@H](c2cc(OC)c3c(c2)OCO3)[C@H](C(=O)O)[C@H]1CC(C)(C)CCC	cell-free assay, competition with immobilised ligand	1 µM	95
O=C(c1ccc(Nc2ncc(Cl)c(-c3cc4ccccc4s3)n2)cc1)N1CCC(N2CCCC2)CC1	binding, competition with immobilised ligand	1 µM	98
CN(CCCC(F)(F)F)c1nccc(-c2cnn3ncccc23)n1	binding	1 µM	72
COc1ccc2c(c1)O[C@@H](c1ccc(OC)c(OC)c1)C[C@H]2NC(=O)C1(c2ccc3c(c2)OC(F)(F)O3)CC1	cell-free assay, competition with immobilised ligand	1 µM	90
O=C(c1ccc(Nc2nccc(-c3cc4ccccc4s3)n2)cc1)N1CCC(N2CCCC2)CC1	binding, competition with immobilised ligand	1 µM	93
CCC(=N\O)/C(C)=C/c1ccc(F)cc1	cell-free assay, competition with immobilised ligand	1 µM	66
O=C(NCCCN1CCOCC1)c1ccc(Nc2nccc(-c3cc4ccccc4s3)n2)cc1	binding, competition with immobilised ligand	1 µM	86
CC(C)(C)c1ccc(-c2nc(CBr)nn2-c2cccc(O)c2)cc1	cell-free assay, competition with immobilised ligand	10 µM	88
CN(C)c1nccc(-c2cnn3ncccc23)n1	binding	1 µM	81
CN(C)C(=O)Cn1cc(-c2nc(C3(c4ccc(-c5cnc(N)nc5)cc4)CC3)no2)cn1	cell-free assay, competition with immobilised ligand	1 µM	100
N[C@@H]1CCN(c2nccc(-c3cnn4ncccc34)n2)C1	binding	1 µM	100
O=C(Nc1c[nH]nc1C(=O)NC1CCNCC1)c1cc(F)cc(F)c1	binding, competition with immobilised ligand	1 µM	100
F[C@@H]1CCN(c2nccc(-c3cnn4ncccc34)n2)C1	binding	1 µM	82
N#Cc1ccccc1CSc1nnc2c(n1)[nH]c1ccccc12	binding, competition with immobilised ligand	10 µM	74
CNC(=O)[C@@H]1CC[C@@H](n2c(-c3ccc4cnccc4c3)nc3ccc(C(=O)NCc4cccc(C(N)=O)c4)cc32)C1	binding, competition with immobilised ligand	1 µM	100
N#CC1(c2ccccn2)CCN(Cc2cc(C(=O)N3CCCC3)c(=O)n3ccccc23)CC1	cell-free assay, competition with immobilised ligand	1 µM	85
C=CC(=O)N1CCC(C(=O)NCC(=O)N2CCN(c3nc(-c4cnc(N)nc4C(F)F)nc(N4CCOCC4)n3)CC2)CC1	binding, competition with immobilised ligand	1 µM	100
C[C@@H]1CCN(c2nccc(-c3cnn4ncccc34)n2)C1	binding	1 µM	79
COc1ncc2cc3ccccc3nc2c1C#N	cell-free assay, competition with immobilised ligand	5 µM	96
